IDH1 R132H inh = inhibitors of human IDH1 R132H; O75874; IDH1 R132H reductase, diaphorase/resazurin fluorescence, 60 min; inhibition, % at 10 µM; actives 0.18% (n = 70,000); AID 624101; in the data active = inhibition above about 34%; inconclusive = no clear call, values can overlap the other calls; inactive = below about 11%
T cruzi growth-1 = inhibitors of T. cruzi proliferation | actives 5.9% (n = 77,000) | AID 624255 | inhibition, % at 8.34 µM | T. cruzi beta-gal in NIH3T3, GalScreen luminescence, 90 h;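 active = mean inhibition above about 93%, with at least 55% of replicates each passing it, limit read from the data, passing the limit was not always enough; inconclusive = only one of those two conditions holds; inactive = neither condition holds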
KDM4C inh = inhibitors of human demethylase GASC-1 KDM4C. Q9H3R0. GST-KDM4C 2-372, H3K9me3 peptide, LANCE TR-FRET. inhibition, % at 12.5 µM. actives 0.15% (n = 96,000);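 active = mean replicate inhibition above about 25%, with at least 55% of replicates also reaching it, limit read from the data, passing the limit was not always enough; inconclusive = only one of those two conditions met; inactive = neither condition met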
Target sequence (Q9H3R0 2-372 limits assumed): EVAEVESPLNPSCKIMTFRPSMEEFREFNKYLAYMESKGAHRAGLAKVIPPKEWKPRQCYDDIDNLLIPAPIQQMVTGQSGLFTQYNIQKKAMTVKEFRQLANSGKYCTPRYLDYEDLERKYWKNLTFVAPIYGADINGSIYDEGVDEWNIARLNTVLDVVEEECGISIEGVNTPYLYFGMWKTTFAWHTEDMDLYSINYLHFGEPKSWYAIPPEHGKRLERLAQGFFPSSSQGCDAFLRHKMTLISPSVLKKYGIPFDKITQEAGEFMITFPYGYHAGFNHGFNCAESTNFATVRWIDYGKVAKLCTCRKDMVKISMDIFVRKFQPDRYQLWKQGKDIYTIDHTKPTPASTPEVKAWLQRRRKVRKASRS
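Test system – GST-tagged GASC-1 (JMJD2C) catalytic fragment, aa 2-372 · Medium – HEPES buffer, pH 7.5, plus ascorbate · Reagent – H3K9me3 peptide with Fe(II)/2OG · Compound – one test concentration per compound · Timing – 30 min reaction, 60 min detection, RT · Technique – TR-FRET with Eu antibody and ULight streptavidin, EDTA stop · Read-out basis – inhibition from TR-FRET ratio decrease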
T cruzi growth-2 = inhibitors of T. cruzi proliferation. shares compounds with T cruzi growth-1. T. cruzi beta-gal in NIH3T3, GalScreen luminescence, 90 h. inhibition, % at 8.35 µM. actives 72% (n = 5,600). AID 651739;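 active = mean replicate inhibition above about 95% and at least 55% of replicates individually reaching it, limit read from the data; inconclusive = only one of the two criteria is met; inactive = neither criterion is met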
T cruzi growth-3 = inhibitors of T. cruzi proliferation | T. cruzi beta-gal in NIH3T3, GalScreen luminescence, 90 h | shares compounds with T cruzi growth-1 | actives 21% (n = 5,600) | inhibition, % at 2.09 µM;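 active = mean inhibition above about 95%, with at least 55% of replicates also reaching it, limit read from the data; inconclusive = meets just one of the two conditions; inactive = meets neither condition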
NIH3T3 tox = NIH/3T3 (mouse) viability loss. shares compounds with T cruzi growth-1. NIH/3T3 viability, CellTiter-Glo ATP luminescence, 90 h. cytotoxicity (signal decrease), % at 8.35 µM. actives 14% (n = 5,600). AID 651742;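 active = mean signal decrease across replicates above about 35% based on untreated-well scatter, with enough replicates individually passing, limit read from the data; inconclusive = no rule stated though some were filed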
3T3 cytotox 2 = cytotoxicity in mouse NIH/3T3 fibroblasts. AID 651744. NIH/3T3 viability, CellTiter-Glo ATP luminescence, 90 h. shares compounds with T cruzi growth-1. actives 56% (n = 5,600). inhibition, % at 24.9 µM;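 active = mean loss of cell viability signal at or above a set limit, and enough replicates individually reaching it; inconclusive = meets only the mean limit or only the replicate share; inactive = meets neither condition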
Of the large screens only hits and unclear results are named; the others gave an inactive call (follow-up assays come after a bar, where shown). This excerpt belongs to a sample that is enriched for hits.

C[C@@H]1CN([C@H](C)CO)C(=O)c2ccccc2-c2ccccc2CO[C@@H]1CN(C)C(=O)Nc1ccnc(N2CCOCC2)c1	T cruzi growth-1 inconclusive | T cruzi growth-2 inactive | T cruzi growth-3 inactive | NIH3T3 tox inactive | 3T3 cytotox 2 inactive
CC(Oc1ccc(C(C)(C)C)cc1)C(=O)Nc1ncn[nH]1 (centres undefined)	none (no result: T cruzi growth-1, KDM4C inh)
OC[C@H]1[C@H](c2ccc(C#Cc3ccccc3)cc2)[C@H]2CN(CC3CCOCC3)CCCCN21	T cruzi growth-1 102 (no result: IDH1 R132H inh) | T cruzi growth-2 109 | T cruzi growth-3 inactive | NIH3T3 tox 76 | 3T3 cytotox 2 105
C[C@H](CO)N1C[C@H](C)[C@@H](CN(C)CC2CCCCC2)OCCCC[C@H](C)Oc2ccc(NC(=O)Nc3ccc(F)cc3)cc2C1=O	T cruzi growth-1 114.3 | T cruzi growth-2 98.4 | T cruzi growth-3 110.7 | NIH3T3 tox inactive | 3T3 cytotox 2 103.0
C[C@H](CO)N1C[C@H](C)[C@H](CN(C)C(=O)Nc2ccc(F)cc2)Oc2c(NC(=O)Nc3cccc4ccccc34)cccc2C1=O	T cruzi growth-1 inconclusive | T cruzi growth-2 109.3 | T cruzi growth-3 inactive | NIH3T3 tox 36.8 | 3T3 cytotox 2 94.8
C=CCNC(=O)c1c(NC(=O)C2COc3ccccc3O2)sc2c1CCCC2 (centres undefined)	none (no result: T cruzi growth-1, KDM4C inh)
C[C@H](CO)N1C[C@H](C)[C@H](CN(C)S(=O)(=O)c2ccc(F)cc2)Oc2cc(C#Cc3ccc(F)cc3)ccc2S1(=O)=O	T cruzi growth-1 110.9 (no result: IDH1 R132H inh) | T cruzi growth-2 99.7 | T cruzi growth-3 106.5 | NIH3T3 tox inactive | 3T3 cytotox 2 inactive
C[C@H]1CCCCO[C@@H](CN(C)C(=O)Nc2ccc(C(F)(F)F)cc2)[C@@H](C)CN([C@@H](C)CO)C(=O)c2cc(NS(C)(=O)=O)ccc2O1	T cruzi growth-1 108.8 | T cruzi growth-2 107.1 | T cruzi growth-3 inactive | NIH3T3 tox inactive | 3T3 cytotox 2 inactive
COc1c(O)c(C(=O)CCc2ccccc2)c(OC)c(OC)c1OC	none (no result: T cruzi growth-1, KDM4C inh)
O=C(COc1cc(O)c2c(=O)c3ccccc3oc2c1)c1ccc(Cl)cc1	none (no result: T cruzi growth-1, KDM4C inh)
O=C(Nc1ccccc1)[C@H]1[C@H](CO)[C@H]2Cn3c(ccc(C4=CCCCC4)c3=O)[C@H]2N1Cc1ccccn1	none (no result: IDH1 R132H inh, T cruzi growth-1)
Cc1cc(NC(=O)CN(c2ccc(Cl)c(C(F)(F)F)c2)S(C)(=O)=O)ccc1Br	none (no result: T cruzi growth-1, KDM4C inh)
CC(C)(C)[S@](=O)N1Cc2cc(C(=O)NCc3ccncc3)nc(-c3cccc(-c4cccc(C#N)c4)c3)c2[C@@H]1CCO	none
COc1cccc(NC(=O)N(C)C[C@@H]2Oc3cc(C#Cc4ccccc4)ccc3S(=O)(=O)N([C@H](C)CO)C[C@@H]2C)c1	T cruzi growth-1 86.4 (no result: IDH1 R132H inh, KDM4C inh) | T cruzi growth-2 103.5 | T cruzi growth-3 inconclusive | NIH3T3 tox inactive | 3T3 cytotox 2 inactive
CN1C(=O)c2cc(NS(=O)(=O)c3ccc(F)cc3)ccc2OC[C@@H]2O[C@@H](CC(=O)O)CC[C@@H]21	none (no result: IDH1 R132H inh)
COCC#Cc1ccc2c(c1)O[C@@H](CN(C)S(=O)(=O)c1ccc(F)cc1)[C@@H](C)CN([C@@H](C)CO)S2(=O)=O	none
COc1ccc(NC(=O)CNC(=O)c2cccc(C)c2)cc1	none (no result: T cruzi growth-1, KDM4C inh)
CC(=O)NC[C@H]1[C@H](c2ccc(-c3cccnc3)cc2)[C@H](CO)N1C(=O)C1CC1	T cruzi growth-1 111 (no result: IDH1 R132H inh) | T cruzi growth-2 inactive | T cruzi growth-3 inactive | NIH3T3 tox inactive | 3T3 cytotox 2 inactive
C[C@@H]1CCCCO[C@@H](CN(C)S(=O)(=O)c2cccs2)[C@@H](C)CN([C@H](C)CO)C(=O)c2cc(NS(=O)(=O)c3ccccc3)ccc2O1	none (no result: IDH1 R132H inh, KDM4C inh)
Cc1ccccc1S(=O)(=O)N1CCCCN2[C@H](C1)[C@H](c1ccc(-c3cccc(F)c3)cc1)[C@@H]2CO	T cruzi growth-1 103.0 (no result: IDH1 R132H inh) | T cruzi growth-2 102.7 | T cruzi growth-3 105.6 | NIH3T3 tox inactive | 3T3 cytotox 2 56.6
